Data: paper PMC6645225 (ACS Omega, 2018)
“Also recorded” adds a separate entry of the source.

Columns and labels:
[1] = target: T1, CYP1A1 (Homo sapiens, UniProt P04798); assay: CYP1A1 inhibition in yeast microsomes; format: biochemical
T1 sequence (P04798 1-512): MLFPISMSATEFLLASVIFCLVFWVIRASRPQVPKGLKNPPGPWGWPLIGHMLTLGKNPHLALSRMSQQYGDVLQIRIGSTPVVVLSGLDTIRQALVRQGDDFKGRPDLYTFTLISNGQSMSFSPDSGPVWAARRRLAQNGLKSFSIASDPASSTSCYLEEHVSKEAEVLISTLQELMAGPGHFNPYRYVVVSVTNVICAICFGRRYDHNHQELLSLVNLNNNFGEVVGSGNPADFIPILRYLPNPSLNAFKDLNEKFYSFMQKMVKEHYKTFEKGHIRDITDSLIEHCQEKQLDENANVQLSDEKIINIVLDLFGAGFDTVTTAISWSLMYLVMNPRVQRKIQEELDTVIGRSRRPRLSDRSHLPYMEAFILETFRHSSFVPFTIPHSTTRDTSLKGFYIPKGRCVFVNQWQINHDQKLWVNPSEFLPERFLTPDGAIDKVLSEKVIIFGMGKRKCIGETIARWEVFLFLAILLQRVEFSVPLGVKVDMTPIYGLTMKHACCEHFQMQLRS
In short: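 Human CYP1A1 expressed in yeast microsomes (Sacchrosomes). […] IC50 from a four-parameter variable-slope sigmoidal (Hill) fit of uninhibited fraction against inhibitor concentration.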

[2] = target: T1, CYP1A1; assay: CYP1A1 inhibition in live HEK293 cells overexpressing CYP1A1; format: cell-based; settings: for inhibition at 10 µM: human, live HEK293 cells overexpressing CYP1A1, % inhibition of CYP1A1 at 10 μM (Mean ± SD) HEK293 cells, HEK293 cells overexpressing CYP1A1; for selectivity for CYP1A1 over CYP1B1: ratio of live cell IC50 values CYP1B1/CYP1A1
[3] = target: T2, CYP1A2 (Homo sapiens, UniProt P05177); assay: CYP1A2 inhibition in Sacchrosomes; format: biochemical
T2 sequence (P05177 1-516): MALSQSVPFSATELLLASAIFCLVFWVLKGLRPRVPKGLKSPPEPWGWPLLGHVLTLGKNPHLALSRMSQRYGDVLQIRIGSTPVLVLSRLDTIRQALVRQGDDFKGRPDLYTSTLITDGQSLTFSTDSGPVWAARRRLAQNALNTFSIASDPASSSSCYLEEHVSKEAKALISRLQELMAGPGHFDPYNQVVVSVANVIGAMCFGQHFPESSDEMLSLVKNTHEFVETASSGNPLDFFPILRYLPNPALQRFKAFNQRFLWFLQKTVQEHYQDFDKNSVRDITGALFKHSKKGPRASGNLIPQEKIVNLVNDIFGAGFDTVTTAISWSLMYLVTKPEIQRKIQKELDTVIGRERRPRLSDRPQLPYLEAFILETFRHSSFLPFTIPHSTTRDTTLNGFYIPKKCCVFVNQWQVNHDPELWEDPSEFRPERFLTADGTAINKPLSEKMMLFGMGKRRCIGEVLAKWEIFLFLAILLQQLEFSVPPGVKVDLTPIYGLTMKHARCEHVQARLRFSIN
In short: (§1)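 Kinetic microplate assay, 15 min reaction, using recombinant human P450s expressed in S. cerevisiae microsomes. Run in 100 mM potassium phosphate pH 7.4 with an NADPH-regenerating system (final: 0.04 units G6PDH, 1.3 mM NADP+, 3.3 mM glucose-6-phosphate, 3.3 mM MgCl2, 50 μM sodium citrate). Reaction started with substrate plus NADPH system. Test compound serially diluted from 20 μM final (CYP2E1: from 10 μM), 0.5% DMSO final. IC50 from Hill fit.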

[4] = target: T3, CYP1B1 (Homo sapiens, UniProt Q16678); assay: CYP1B1 inhibition in Sacchrosomes; format: biochemical
T3 sequence (Q16678 1-543): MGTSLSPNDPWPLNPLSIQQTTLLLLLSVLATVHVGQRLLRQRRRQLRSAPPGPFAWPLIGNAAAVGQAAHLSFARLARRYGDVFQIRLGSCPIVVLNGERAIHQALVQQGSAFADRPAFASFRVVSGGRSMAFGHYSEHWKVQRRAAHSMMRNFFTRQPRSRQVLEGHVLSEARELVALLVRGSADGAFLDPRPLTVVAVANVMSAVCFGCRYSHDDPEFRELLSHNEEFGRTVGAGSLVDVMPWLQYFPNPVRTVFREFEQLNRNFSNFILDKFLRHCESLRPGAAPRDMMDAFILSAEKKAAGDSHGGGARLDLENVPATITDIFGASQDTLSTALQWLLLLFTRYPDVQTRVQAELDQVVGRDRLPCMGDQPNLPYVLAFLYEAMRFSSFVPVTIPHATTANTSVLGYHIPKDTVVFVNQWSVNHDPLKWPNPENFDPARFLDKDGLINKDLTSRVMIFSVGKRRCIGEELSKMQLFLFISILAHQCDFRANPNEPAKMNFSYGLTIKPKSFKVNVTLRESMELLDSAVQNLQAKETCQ
In short: as §1

[5] = system: CYP2A6, CYP2B6, CYP2C8, CYP2C9, CYP2C18, CYP2C19, CYP2D6, CYP2E1, CYP3A4; assay: CYP2 and CYP3 subfamily panel inhibition in Sacchrosomes; format: biochemical; settings: human, pH 7.4
In short: as §1

[6] = target: T3, CYP1B1; assay: CYP1B1 inhibition in live human HEK293 cells; format: cell-based
In short: (§2)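 Live recombinant HEK293 cells, each expressing a single human CYP isoform. IC50 from a four-parameter variable-slope sigmoidal (Hill) fit of uninhibited fraction against inhibitor concentration.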

[7] = system: CYP1A1-overexpressing HEK293 cells; assay: Protection of CYP1A1-overexpressing HEK293 cells from B[a]P toxicity; format: cell-based, human; settings: compound at 3× IC50 concentration
In short: (§3)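 CYP1A1-expressing adherent HEK293 cells exposed to B[a]P at 0.05–100 μM, alone or with test compound. Viability read by MTT and checked by sulforhodamine B. EC50 (B[a]P concentration for 50% viability loss) taken from a dose–response curve of viability versus log B[a]P concentration, averaged over three independent experiments.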

[8] = target: T2, CYP1A2; assay: CYP1A2 inhibition in live human HEK293 cells; format: cell-based
In short: as §2

[9] = target: CYP2D6 (Homo sapiens, UniProt P10635); assay: CYP2D6 inhibition in live human HEK293 cells; format: cell-based
In short: as §2

[10] = target: CYP3A4 (Homo sapiens, UniProt P08684); assay: CYP3A4 inhibition in live human HEK293 cells; format: cell-based
In short: as §2

[11] = system: A549 cells; assay: FACS cell cycle analysis of A549 lung cancer cells treated with B[a]P; format: cell-based, human; settings: A549 (p53+); 4l at 3× IC50 before 15 μM B[a]P
In short: (§4)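 CYP1A1 expression in the cells confirmed by western blot. Cells preincubated 20 h with test compound, exposed to 15 μM B[a]P for 3 h, then released into fresh medium for 57 h. Cells trypsinised, PBS-washed and fixed 1 h in 70% ethanol at −20 °C. Treated with RNase (0.5 mg/mL) and stained with propidium iodide (50 μg/mL) for 1 h at 4 °C in the dark. Single cells gated; about 10 000 events collected; % G0/G1, S and G2/M reported.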

[12] = system: Calu-1 cells; assay: FACS cell cycle analysis of Calu-1 lung cancer cells treated with B[a]P; format: cell-based, human; settings: Calu-1 (p53-null); 4l at 3× IC50 before 15 μM B[a]P
In short: as §4

[13] = system: normal HEK293 cells; assay: B[a]P toxicity in normal HEK293 cells; format: cell-based; settings: Homo sapiens, HEK293, read-out: EC50 of B[a]P in normal HEK293 cells
In short: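 Adherent HEK293 cells exposed to a concentration series of B[a]P; viability read by MTT assay. EC50 is the B[a]P concentration giving 50% loss of viability, taken from a dose–response curve of viability versus log B[a]P concentration.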

[14] = Protection of CYP1A1-overexpressing HEK293 cells from B[a]P toxicity; format: cell-based, human; settings: human, CYP1A1-overexpressing HEK293 cells
In short: as §3

Chain of CYP3A4 (P08684 whole entry): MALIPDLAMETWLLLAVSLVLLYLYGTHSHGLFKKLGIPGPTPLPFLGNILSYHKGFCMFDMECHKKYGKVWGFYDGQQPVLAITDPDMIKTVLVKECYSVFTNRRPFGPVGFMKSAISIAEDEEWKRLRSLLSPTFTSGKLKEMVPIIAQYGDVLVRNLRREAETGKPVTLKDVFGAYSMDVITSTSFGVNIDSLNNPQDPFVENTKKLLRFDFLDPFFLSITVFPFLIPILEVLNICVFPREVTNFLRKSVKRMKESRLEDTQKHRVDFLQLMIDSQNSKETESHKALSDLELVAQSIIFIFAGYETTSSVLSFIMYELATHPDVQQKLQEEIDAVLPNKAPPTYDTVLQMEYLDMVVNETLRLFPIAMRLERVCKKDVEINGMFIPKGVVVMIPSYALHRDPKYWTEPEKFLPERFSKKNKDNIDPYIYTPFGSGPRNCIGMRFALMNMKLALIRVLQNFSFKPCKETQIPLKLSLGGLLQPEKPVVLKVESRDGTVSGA
Chain of CYP2D6 (P10635 whole entry): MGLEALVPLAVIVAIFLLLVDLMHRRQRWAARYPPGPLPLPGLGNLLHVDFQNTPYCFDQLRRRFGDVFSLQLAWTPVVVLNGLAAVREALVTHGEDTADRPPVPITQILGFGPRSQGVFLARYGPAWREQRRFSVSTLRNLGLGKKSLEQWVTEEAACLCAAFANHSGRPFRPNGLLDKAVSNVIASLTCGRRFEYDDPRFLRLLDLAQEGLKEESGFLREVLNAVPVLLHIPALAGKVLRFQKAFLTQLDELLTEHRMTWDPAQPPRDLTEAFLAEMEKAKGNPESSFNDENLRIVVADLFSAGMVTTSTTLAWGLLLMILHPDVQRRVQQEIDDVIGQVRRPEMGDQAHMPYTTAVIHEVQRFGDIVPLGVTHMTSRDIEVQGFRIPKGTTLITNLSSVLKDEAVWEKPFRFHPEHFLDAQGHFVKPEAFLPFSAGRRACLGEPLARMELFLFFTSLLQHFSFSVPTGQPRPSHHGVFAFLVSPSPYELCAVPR

SMILES: COc1c(C(=O)C=Cc2cccnc2)c(O)c(OC)c2occc12 [3g, 1-(6-Hydroxy-4,7-dimethoxybenzofuran-5-yl)-3-(pyridin-3-yl)prop-2-en-1-one]
- IC50 [1]: 0.34 ± 0.03 µM
- inhibition at 10 µM ([1]; human, % inhibition of CYP1A1 at 10 μM (Mean ± SD) Sacchrosomes, 10 μM, Sacchrosomes): 97%
- IC50 [2]: 0.47 µM
- inhibition at 10 µM [2]: 99%
- IC50 [3]: 0.17 ± 0.02 µM
- IC50 [4]: 0.66 ± 0.04 µM
- IC50 at 15 min [5]: > 20 µM
- IC50 [6]: 0.27 µM
- protection from CYP1A1-mediated B[a]P toxicity [7]: completely protected

SMILES: COc1c(C(=O)C=Cc2ccsc2)c(O)c(OC)c2occc12 [3r, 1-(6-Hydroxy-4,7-dimethoxybenzofuran-5-yl)-3-(thiophen-3-yl)prop-2-en-1-one]
- IC50 [1]: 0.28 ± 0.03 µM
- IC50 [3]: 4.2 ± 0.8 µM
- IC50 [4]: 0.78 ± 0.04 µM
- IC50 at 15 min [5]: > 20 µM

SMILES: COc1c2c(c(OC)c3occc13)OC(c1ccccc1)CC2=O (stereo not drawn) [4a, 4,9-Dimethoxy-7-phenyl-6,7-dihydro-5H-furo[3,2-g]chromen-5-one]
- IC50 [2]: 1.84 ± 0.14 µM
- inhibition at 10 µM [2]: 87%
- IC50 [8]: > 10 µM
- IC50 [6]: 0.566 ± 0.08 µM
- IC50 [9]: > 10 µM
- IC50 [10]: > 10 µM

SMILES: COc1c2c(c(OC)c3occc13)OC(c1cccnc1)CC2=O (stereo not drawn) [4e, 4,9-Dimethoxy-7-(pyridin-3-yl)-6,7-dihydro-5H-furo[3,2-g]chromen-5-one]
- IC50 [2]: 0.45 ± 0.06 µM
- selectivity for CYP1A1 over CYP1B1 [2]: 9.2 fold
- IC50 [8]: > 10 µM
- IC50 [6]: 4.16 ± 0.25 µM
- IC50 [9]: > 10 µM
- IC50 [10]: > 10 µM

SMILES: COc1c2c(c(OC)c3occc13)OC(c1ccc(F)c(Br)c1)CC2=O (stereo not drawn) [4l, 7-(3-Bromo-4-fluorophenyl)-4,9-dimethoxy-6,7-dihydro-5H-furo[3,2-g]chromen-5-one]
- IC50 [2]: 0.14 ± 0.04 µM
- selectivity for CYP1A1 over CYP1B1 [2]: 170 fold
- IC50 [8]: > 10 µM
- IC50 [6]: 23.8 ± 1.2 µM
- IC50 [9]: > 10 µM
- IC50 [10]: > 10 µM
- protection from CYP1A1-mediated B[a]P toxicity [7]: completely protected
- effect on B[a]P-mediated S-phase block [11]: restored into the cell cycle; also recorded: preponderantly released from the block; also recorded: prevented manifestation of B[a]P-mediated S-phase block
- effect on B[a]P-mediated S-phase block [12]: restored into the cell cycle; also recorded: preponderantly released from the block; also recorded: prevented manifestation of B[a]P-mediated S-phase block

SMILES: c1ccc2c(c1)cc1ccc3cccc4ccc2c1c34 [B[a]P, benzo[a]pyrene, reference compound]
- EC50 [13]: 14 µM
- EC50 [14]: 1.4 µM
